Results from ChEMBL document CHEMBL1275449, “Potent in vitro antifungal activities of naturally occurring acetylenic acids” (Antimicrob Agents Chemother, 2008).
Activity calls are given as the source filed them. The rule behind the calls is not given here.

How the values were obtained:
LLC-PK1 = test: Cytotoxicity against pig LLC-PK1 cells up to 32 uM by neutral red method; assay type: cell-based, Sus scrofa
Procedure, shortened: (§1)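 Neutral red uptake cytotoxicity, top concentration 32 μM.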

SK-OV-3 = test: Cytotoxicity against human SKOV3 cells up to 32 uM by neutral red method; assay type: cell-based; procedure, shortened: as §1
Candida albicans [1] = test: Antifungal activity against Candida albicans ATCC 60193 at 178.6 uM after 48 hrs by CLSI method; assay type: functional, organism-based
Procedure, shortened: (§2)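 Candida inocula came from 24–72-h SD agar colonies suspended in saline. They were diluted by OD630 standard curve into RPMI 1640 (0.2% dextrose, 0.03% glutamine, 0.165 M MOPS, pH 7.0) to 1.5 × 10³ CFU/ml. Compounds were run as 11 twofold dilutions in 20% DMSO-saline, in duplicate, at 35°C for 48 h, with OD530 read before and after. Percent growth at the top concentration, IC50, MIC, and MFC (SD agar plating) were derived.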

BT-549 = test: Cytotoxicity against human BT549 cells up to 32 uM by neutral red method; assay type: cell-based; procedure, shortened: as §1
Candida albicans [2] = test: Antifungal activity against Candida albicans ATCC 200955 at 178.6 uM after 48 hrs by CLSI method; assay type: functional, organism-based; procedure, shortened: as §2
[3] = system: Trichophyton mentagrophytes; test: Antifungal activity against Trichophyton mentagrophytes ATCC MYA-4439 by CLSI method; assay type: functional, organism-based
Procedure, shortened: (§3)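 Growth scraped from 1- to 6-week-old potato dextrose slants and filtered through Miracloth. Diluted in 5% Alamar blue-RPMI 1640 (MOPS pH 7.0) to 2.7 × 10⁴ CFU/ml. Eleven twofold dilutions in duplicate. Fluorescence at 544 nm excitation/590 nm emission read before and after 35°C, 5 days. IC50 fitted from percent growth. MIC taken as no detectable growth; MFC from clear or blue wells plated on PD agar.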

Trichophyton rubrum [4] = test: Antifungal activity against Trichophyton rubrum ATCC MYA-4438 by CLSI method; assay type: functional, organism-based; procedure, shortened: as §3
Cryptococcus neoformans [5] = test: Antifungal activity against Cryptococcus neoformans ATCC 66031 at 178.6 uM after 72 hrs by CLSI method; assay type: functional, organism-based
Procedure, shortened: (§4)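 SD broth replaced RPMI because growth in RPMI was poor; other CLSI conditions were kept. Inoculum was 1.5 × 10³ CFU/ml from colonies on SD agar, checked by plating. Twofold serial dilutions (11 concentrations) in 20% DMSO-saline were tested in duplicate. OD530 was read before and after incubation at 35°C for 72 h. Percent growth gave IC50; the MIC is the lowest concentration with no detectable growth.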

Trichophyton rubrum [6] = test: Antifungal activity against Trichophyton rubrum ATCC 10218 at 178.6 uM after 5 days by CLSI method; assay type: functional, organism-based
Nakaseomyces glabratus = test: Antifungal activity against Candida glabrata ATCC 90030 at 178.6 uM after 48 hrs by CLSI method; assay type: functional, organism-based; procedure, shortened: as §2
[7] = system: Trichophyton mentagrophytes; test: Antifungal activity against Trichophyton mentagrophytes ATCC 9533 at 178.6 uM after 5 days by CLSI method; assay type: functional, organism-based
Aspergillus fumigatus [8] = test: Antifungal activity against Aspergillus fumigatus ATCC 90906 at 178.6 uM after 48 hrs by CLSI method; assay type: functional, organism-based
Candida albicans [9] = test: Antifungal activity against Candida albicans ATCC 32354 at 178.6 uM after 48 hrs by CLSI method; assay type: functional, organism-based; procedure, shortened: as §2
Aspergillus flavus = test: Antifungal activity against Aspergillus flavus ATCC 204304 at 178.6 uM after 48 hrs by CLSI method; assay type: functional, organism-based
Candida parapsilosis = test: Antifungal activity against Candida parapsilosis ATCC 22019 at 178.6 uM after 48 hrs by CLSI method; assay type: functional, organism-based
Procedure, shortened: (§5)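 Yeast suspensions made from 3-5 colonies off 24-72 h SD agar plates in saline. They were diluted by OD630 standard curve in RPMI 1640 (0.2% dextrose, 0.03% glutamine, 0.165 M MOPS, pH 7.0) to 1.5 × 10³ CFU/ml. Twofold dilutions (11 concentrations, 20% DMSO-saline) run in duplicate. OD530 read before and after 35°C, 48 h. Line values are top test concentrations; no-growth endpoints give MIC/MFC.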

Pichia kudriavzevii = test: Antifungal activity against Candida krusei ATCC 6258 after 48 hrs by CLSI method; assay type: functional, organism-based; conditions: ATCC 6258, 48 h; procedure, shortened: as §2
SK-MEL = test: Cytotoxicity against human SK-MEL cells up to 32 uM by neutral red method; assay type: cell-based; procedure, shortened: as §1
Candida albicans [10] = test: Antifungal activity against Candida albicans ATCC 14053 at 178.6 uM after 48 hrs by CLSI method; assay type: functional, organism-based
Candida tropicalis = test: Antifungal activity against Candida tropicalis ATCC 750 at 178.6 uM after 48 hrs by CLSI method; assay type: functional, organism-based; procedure, shortened: as §5
[11] = system: Trichophyton mentagrophytes; test: Antifungal activity against Trichophyton mentagrophytes ATCC MYA-4439 at 178.6 uM after 5 days by CLSI method; assay type: functional, organism-based
Aspergillus niger = test: Antifungal activity against Aspergillus niger ATCC 16404 at 178.6 uM after 48 hrs by CLSI method; assay type: functional, organism-based
Candida albicans [12] = test: Antifungal activity against Candida albicans ATCC 90028 at 178.6 uM after 48 hrs by CLSI method; assay type: functional, organism-based; procedure, shortened: as §2
Candida albicans [13] = test: Antifungal activity against Fluconazole resistant Candida albicans isolate 17 at 178.6 uM after 48 hrs by CLSI method; assay type: functional, organism-based
Procedure, shortened: (§6)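 Candida in CLSI broth microdilution. Saline colony suspension set to 1.5 × 10³ CFU/ml (final) in MOPS-buffered RPMI 1640, pH 7.0. Test agent given as twofold serial dilutions in 20% DMSO-saline, duplicate wells. 35°C for 48 h. Growth read as OD530 before and after incubation. Percent inhibition scored at the highest test concentration.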

Cryptococcus neoformans [14] = test: Antifungal activity against Cryptococcus neoformans ATCC 90113 at 178.6 uM after 72 hrs by CLSI method; assay type: functional, organism-based; procedure, shortened: as §4
Trichophyton rubrum [15] = test: Antifungal activity against Trichophyton rubrum ATCC 10218 by CLSI method; assay type: functional, organism-based; procedure, shortened: as §3
Cryptococcus neoformans [16] = test: Antifungal activity against Cryptococcus neoformans ATCC 66031 after 72 hrs by CLSI method; assay type: functional, organism-based; conditions: ATCC 66031, 72 h; procedure, shortened: as §4
KB = test: Cytotoxicity against human KB cells up to 32 uM by neutral red method; assay type: cell-based; procedure, shortened: as §1
Vero = test: Cytotoxicity against African green monkey Vero cells up to 32 uM by neutral red method; assay type: cell-based; conditions: chlorocebus sabaeus; procedure, shortened: as §1
Candida albicans [17] = test: Antifungal activity against Fluconazole resistant Candida albicans isolate 1 at 178.6 uM after 48 hrs by CLSI method; assay type: functional, organism-based; procedure, shortened: as §6
Trichophyton rubrum [18] = test: Antifungal activity against Trichophyton rubrum ATCC MYA-4438 at 178.6 uM after 5 days by CLSI method; assay type: functional, organism-based
Aspergillus fumigatus [19] = test: Antifungal activity against Aspergillus fumigatus ATCC 204305 at 178.6 uM after 48 hrs by CLSI method; assay type: functional, organism-based

Compound: CCCCCCCCC#CCCCCCCCC(=O)O
- Activity (LLC-PK1): Non-toxic
- Activity (SK-OV-3): Non-toxic
- Activity (Candida albicans [1]): inactive
- Activity (BT-549): Non-toxic
- Activity (Candida albicans [2]): inactive
- IC50 [3]: > 179 µM
- IC50 (Trichophyton rubrum [4]): 80.2 µM
- Activity (Cryptococcus neoformans [5]): inactive
- Activity (Trichophyton rubrum [6]): inactive
- Activity (Nakaseomyces glabratus): inactive
- Activity [7]: inactive
- Activity (Aspergillus fumigatus [8]): inactive
- Activity (Candida albicans [9]): inactive
- Activity (Aspergillus flavus): inactive
- Activity (Candida parapsilosis): inactive
- IC50 (Pichia kudriavzevii): > 179 µM
- Activity (SK-MEL): Non-toxic
- Activity (Candida albicans [10]): inactive
- Activity (Candida tropicalis): inactive
- Activity [11]: inactive
- Activity (Aspergillus niger): inactive
- Activity (Candida albicans [12]): inactive
- Activity (Candida albicans [13]): inactive
- Activity (Cryptococcus neoformans [14]): inactive
- IC50 (Trichophyton rubrum [15]): > 179 µM
- IC50 (Cryptococcus neoformans [16]): > 179 µM
- Activity (KB): Non-toxic
- Activity (Vero): Non-toxic
- Activity (Candida albicans [17]): inactive
- Activity (Trichophyton rubrum [18]): inactive
- Activity (Aspergillus fumigatus [19]): inactive
